Assay results of several laboratories.
Lines come from different studies, so protocols differ.
Cell line: HEL
Effect on: cell growth or viability

`CCOP(=O)(OCC)[C@@H]1C[C@@H](n2cc(Cn3ccc(NC(C)=O)nc3=O)nn2)ON1C` (racemic) has a CC50 of over 100 µM (72 h).
`CCCCCCCCCCCCCCCCOCCCOP(=O)(O)COCCn1cnc2c(=O)[nH]c(=O)[nH]c21` has a CC50 of 10 µM (72 h).
For `Nc1nc2c(ncn2COCCO)c(=O)[nH]1`, the CC50 was 440 µM.
With `CC(C)CNC(=O)[C@H](C)NC(=O)[C@@]1(Cc2ccccc2)CCN1C(=O)OCc1ccccc1` the CC50 was over 100 µM (72 h).
For `CCOP(=O)(OCC)[C@@H]1C[C@@H](n2cc(Cn3ccc(=O)[nH]c3=O)nn2)ON1C` (racemic), the CC50 was over 100 µM (72 h).
The CC50 of `CCOP(=O)(OCC)[C@H]1C[C@@H](Cn2c(=O)n(C(=O)c3ccccc3)c(=O)c3ccccc32)ON1C` is reported as over 100 µM.
`C[C@H](NC(=O)[C@@]1(Cc2ccccc2)CCN1C(=O)OCc1ccccc1)C(=O)N(C)C` has a CC50 of over 100 µM (72 h).
The CC50 of `O=c1[nH]c(=O)c2ncn(CC(CO)OCP(=O)(O)O)c2[nH]1` (racemic) is reported as at least 300 µM (72 h).
`C[C@H](NC(=O)[C@]1(Cc2ccccc2)CCN1C(=O)OCc1ccccc1)C(=O)NCc1ccccc1` has a CC50 of 42 µM (72 h).
The CC50 of `CCOP(=O)(OCC)[C@@H]1C[C@H](n2cc(-c3nccn3C)nn2)ON1C` is reported as over 100 µM (72 h).
